Rows were chosen to be rich in hits. Some 3.8% of all compounds tested hit in one or more screens of this group.
KCNQ1 block = human KCNQ1 channel inhibition; P51787; CHO-K1 KCNQ1, FluxOR thallium flux fluorescence; active compounds read high; B-score at 10 µM; 310,000 compounds, 1.3% hits; AID 2642;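 active = compounds whose thallium flux B-score, printed positive for inhibition, exceeds three library SD while starting fluorescence stays within three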;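 note: channel opened by potassium depolarization with thallium stimulus after 20 min compound exposure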
Target sequence (P51787 whole entry, looked up): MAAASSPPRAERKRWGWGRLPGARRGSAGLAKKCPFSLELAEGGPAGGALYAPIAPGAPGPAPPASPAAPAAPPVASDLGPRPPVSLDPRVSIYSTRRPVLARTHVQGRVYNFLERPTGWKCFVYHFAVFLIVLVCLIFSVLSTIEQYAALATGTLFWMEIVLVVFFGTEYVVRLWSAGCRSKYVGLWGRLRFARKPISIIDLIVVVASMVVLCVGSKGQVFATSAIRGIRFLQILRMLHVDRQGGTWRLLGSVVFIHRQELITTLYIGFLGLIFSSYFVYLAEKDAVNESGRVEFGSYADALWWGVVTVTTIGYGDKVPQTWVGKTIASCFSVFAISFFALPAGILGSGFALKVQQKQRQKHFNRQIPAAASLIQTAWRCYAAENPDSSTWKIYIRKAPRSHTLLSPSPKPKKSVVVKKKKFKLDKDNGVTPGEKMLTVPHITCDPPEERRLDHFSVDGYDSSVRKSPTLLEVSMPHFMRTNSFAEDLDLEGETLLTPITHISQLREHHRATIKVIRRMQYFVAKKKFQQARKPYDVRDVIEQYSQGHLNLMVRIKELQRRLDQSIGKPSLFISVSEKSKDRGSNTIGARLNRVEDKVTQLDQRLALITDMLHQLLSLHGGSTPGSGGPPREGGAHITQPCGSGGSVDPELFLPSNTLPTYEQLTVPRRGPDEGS
KCNK3 block = human KCNK3 channel inhibition, primary screen; 340,000 compounds, 0.84% hits; B-score at 10 µM; CHO-KCNK3 thallium flux, FluxOR fluorescence; active compounds read low; O14649; AID 602410;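 active = B-score under library mean minus 4 SD, starting fluorescence ratio at most library mean plus 5 SD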;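 note: more negative B-score means stronger inhibition of thallium flux through KCNK3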
KCNQ1 act = human KCNQ1 channel potentiation or activation; 310,000 compounds, 0.35% hits; P51787; CHO-K1 KCNQ1, thallium flux FluxOR fluorescence; active compounds read high; B-score at 10 µM;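 active = fluorescence ratio B-score, a plate-corrected score, at least three library SD, with initial intensity B-score within 5 SD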
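Doses: Single concentration per compound, DMSO matched to controls | Test system: KCNQ1-transfected CHO-K1 cells | Timing: 90 min dye loading and 20 min compound exposure, both at room temperature | Measured by: Kinetic FluxOR thallium fluorescence, 10-s 1-Hz baseline, 110-s post-stimulus read | Medium: Assay buffer with matched DMSO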
KCNK9 block = human KCNK9 channel inhibition. AID 488922. B-score at 10 µM. 310,000 compounds, 1.2% hits. HEK293 KCNK9, FluxOR thallium flux fluorescence; active compounds read low;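 active = ratio B-score over 3 SD below the library mean, with starting fluorescence within 5 SD of its mean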;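 note: negative B-score means less thallium flux so channel inhibition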
hERG protect = compounds protecting human hERG from proarrhythmic drug block; AID 1511; 310,000 compounds, 0.51% hits; CHO-hERG, FluxOR thallium flux, dofetilide IC70 present; activation (rescue from dofetilide block), less the hit threshold, % at 10 µM;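 active = activation above the mean of controls blocked by dofetilide plus 5 SD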;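 note: thallium influx through hERG after potassium depolarization seen as dye fluorescence rise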
Kir21 block = inhibitors of mouse Kir2.1 inward-rectifier potassium channel | AID 1672 | HEK293-Kir2.1, FluxOR thallium flux fluorescence; active compounds read low | P35561 | 310,000 compounds, 0.85% hits | B-score at 10 µM;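 active = fluorescence ratio B-score at or below minus 3 SD of library scores, with starting-brightness B-score within 2 SD, cut at about -4.2 in these data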;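 note: channel flux triggered by added potassium and thallium sulfate stimulus; B-score of peak minus minimum fluorescence over baseline after thallium stimulus; more negative B-score means stronger Kir2.1 block with less thallium influx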
KCNK9 block conf = confirmation of human KCNK9 potassium channel inhibitors | shares compounds with KCNK9 block | HEK293 KCNK9 cells, FluxOR thallium flux fluorescence | inhibition, % at 10 µM | 4,900 compounds, 43% hits;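 active = thallium signal inhibited by more than 5 SD of the compound-free buffer control wells, on both duplicate plates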;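 note: 0% = assay buffer control wells without compound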
Kir21 sel = mouse Kir2.1 off-target activity of KCNK9 modulators; shares compounds with KCNK9 block; Kir2.1 cells, FluxOR thallium flux fluorescence; inhibition, % at 10 µM; 4,900 compounds, 4% hits;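 active = thallium signal drop more than 5 SD beyond the mean of the no-compound control wells, seen in both duplicate plates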;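 note: signal is fluorescence rise after thallium addition divided by baseline fluorescence; plate controls were assay buffer only for no effect and full block by chlorpromazine control for full effect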
KCNK9 uninduced = second check of KCNK9 modulator effects in non-induced HEK293 cells | shares compounds with KCNK9 block | FluxOR thallium flux | inhibition, % at 10 µM | 4,900 compounds, 40% hits;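 active = thallium signal drop beyond 5 SD of the untreated control mean, on both duplicate plates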;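 note: plate controls were buffer only IC0 wells for no effect and SID17386958 at its maximal inhibitory level for full effect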
* hit, by the source's call; i = inactive; x = not tested or not shown.

SMILES	KCNQ1 block	KCNK3 block	KCNQ1 act	KCNK9 block	hERG protect	Kir21 block	KCNK9 block conf	Kir21 sel	KCNK9 uninduced
COc1ccccc1Nc1nc(-c2cccc(N3C(=O)c4ccccc4C3=O)c2)cs1	i	i	i	i	-0.9	-0.02	i	i	i
N#CC1=C(N)SC(N)=C(C#N)C1c1c(Cl)cccc1Cl	i	i	i	i	-16.9	0.56	x	x	x
CCOc1ccc(CCNC(=O)CSCc2ccc(C)cc2)cc1OCC	i	i	i	i	-4.5	-6.01*	i	i	i
N#Cc1cc2c(nc1SCc1cccc(Cl)c1)CCCCC2	i	i	i	-8.31*	-8.3	-0.75	27.0%*	i	35.0%*
COc1ccc(/C=C2/SC(c3ccc(C)cc3)=NC2=O)cc1OC	i	i	i	i	-5.7	-1.05	x	x	x
CC1CCN(C(=O)/C=C/c2ccc(C(C)(C)C)cc2)CC1	i	i	i	-9.04*	-14.5	0.27	62.5%*	i	50.0%*
COc1ccccc1OCCOc1ccc(/C=C2/C(=N)N3OC(C)=CC3=NC2=O)cc1OC	i	i	i	i	-6.8	-0.03	x	x	x
Cc1cccc(C(=O)OCC(=O)c2ccc(CC(=O)N3CCOCC3)s2)c1C	x	i	x	x	x	x	x	x	x
Cc1cc(C)c2cc(C(=O)N3CCC(Cc4ccccc4)CC3)[nH]c2c1	i	i	i	i	-12.6	-1.72	i	i	i
CC(CCc1ccccc1)NC(=O)c1ccc(-n2cncn2)c([N+](=O)[O-])c1 (centres undefined)	i	i	i	i	-9.7	0.61	x	x	x
Cc1ccc(C)c(NS(=O)(=O)c2cc(C(=O)Nc3ccccc3-c3ccccc3)ccc2C)c1	i	-9.86*	i	-11.6*	-12.4	0.35	42.5%*	i	41.5%*
CCCN(C(=O)c1c(-c2ccccc2)noc1C)c1c(N)n(Cc2ccccc2)c(=O)[nH]c1=O	x	i	x	x	x	x	x	x	x
COc1ccccc1CNC(=O)CN(C)CC(=O)Nc1ccccc1Br	x	i	x	x	x	x	x	x	x
CCC(=O)N(CCC1(c2ccccc2OC)CCOC(C(C)C)C1)Cc1ccco1 (centres undefined)	i	i	i	-14*	-16.4	-0.74	47.0%*	i	45.5%*
C=CCn1c(COc2ccccc2F)nnc1SCCN1C(=O)c2ccccc2C1=O	i	i	i	i	-11.2	-2.05	x	x	x
CN(Cc1ccccc1)C(=O)CSc1nc2ccccc2c(=O)n1Cc1ccco1	i	i	i	i	-19.0	-1.87	i	i	i
CCOC(=O)C(NC(=O)c1ccccc1Cl)(Nc1ccc(C(F)(F)F)cc1)C(F)(F)F (centres undefined)	i	i	i	-11.6*	-7.0	-0.17	66.0%*	i	42.5%*
O=C(/C=C/c1ccccc1)NC(NC(=S)Nc1cc(Cl)ccc1Cl)C(Cl)(Cl)Cl (centres undefined)	11*	i	i	i	-10.8	1.08	i	i	i
Nc1c(-c2ccccc2)c(CSc2nc3ccccc3[nH]2)nn1-c1cccc(Cl)c1	i	i	i	-12.8*	-6.4	-0.53	71.0%*	i	38.5%*
COc1ccc(CNC(=O)c2ccc(S(=O)(=O)N3CC(C)CC(C)C3)cc2)cc1OC (centres undefined)	x	i	x	x	x	x	x	x	x
COc1ccccc1N1CCN(CCCCOc2cccc3ccccc23)CC1	i	i	i	i	-30.9	0.36	i	i	i
COc1ccc(NC(=O)N(C)C[C@H]2Oc3c(NC(=O)Cc4ccccc4)cccc3C(=O)N([C@H](C)CO)C[C@@H]2C)cc1	x	i	x	x	x	x	x	x	x
Cc1ccc([N+](=O)[O-])cc1NC(=O)c1c(-c2ccccc2)noc1C	i	i	i	i	-10.1	0.25	x	x	x
CCC1(c2ccccc2)NC(=O)N(CC(=O)N(C)CC(=O)Nc2cccc(F)c2)C1=O (centres undefined)	i	i	i	i	-10.3	1.6	x	x	x
COc1cc(OC)cc(C(=O)NCC(=O)OCC(=O)c2cc(C)n(Cc3ccco3)c2C)c1	i	i	i	i	-8.2	-0.03	x	x	x
SMILES	KCNQ1 block	KCNK3 block	KCNQ1 act	KCNK9 block	hERG protect	Kir21 block	KCNK9 block conf	Kir21 sel	KCNK9 uninduced
Cc1ccc(C)c(NC(=O)NNC(=O)c2cc3ccccc3cc2O)c1	i	i	i	i	-16.6	-0.82	x	x	x
CC(=O)Nc1ccc(NC=C(C#N)C#N)cc1	i	i	i	i	-9.8	-0.63	x	x	x
NS(=O)(=O)c1cccc(NC(=O)CSc2nc3nc(-c4cccs4)cc(C(F)(F)F)c3c(=O)[nH]2)c1	i	i	i	i	-12.2	-1.16	x	x	x
CC(C)(C)NC(=O)NC(=O)CSc1ncccn1	i	i	i	i	-10.3	0.68	x	x	x
O=C(N/N=C/c1cccs1)c1cccc(NC(=O)c2ccccc2Cl)c1	i	i	i	-9.38*	-18.9	0.35	i	i	i
COC(=O)C1=C(C)NC(=O)NC1c1ccc(-c2ccc(Cl)cc2)o1 (centres undefined)	i	i	i	i	-12.1	-0.32	x	x	x
CCN(CC)C(=O)[C@H]1CC(CC(=O)NCCc2ccccn2)C(=O)N2CCc3c([nH]c4ccccc34)[C@]12C (some centres undefined)	x	i	x	x	x	x	x	x	x
N#Cc1ccc(-n2nccc2-c2cnc3n(c2=O)CCS3)cc1	i	i	i	i	-0.4	-1.5	x	x	x
O=C1COc2cc(S(=O)(=O)CCC(=O)N3CCCCC3)c(Cl)cc2N1	i	i	i	i	-9.9	-0.99	x	x	x
Cc1ccc(CSc2sc(C(=O)c3ccccc3)c(N)c2C#N)cc1	i	i	i	-9.04*	-6.1	0.14	36.0%*	i	41.5%*
CCN(CC)c1nc(C#N)nc(N(CC)CC)n1	i	i	i	i	-7.9	-0.41	i	i	i
Cc1ccc(-c2nn(-c3cc(Cl)ccc3[N+](=O)[O-])c(=O)c3ccccc23)cc1C	i	i	i	i	-9.1	-0.67	i	i	i
Cc1ccc(C(=O)NCCSc2ccc(Cl)cc2)cc1[N+](=O)[O-]	i	i	i	i	-23.4	-3.48	i	i	i
Cc1c(NC(=O)C(C)OC(=O)C23CC4CC(CC(Br)(C4)C2)C3)c(=O)n(-c2ccccc2)n1C (centres undefined)	i	i	i	i	-12.4	1.59	x	x	x

Source: PubChem BioAssay (Johns Hopkins Ion Channel Center)
